# PHOSPHO1 inh = PHOSPHO1 (human) inhibition; AID 1565; recombinant PHOSPHO1, absorbance phosphatase assay; actives 1.1% (n = 290,000); inhibition, % at 13.3 µM; Q8TCT1; in the data active = inhibition above about 60%
# Target sequence (Q8TCT1 whole entry, looked up): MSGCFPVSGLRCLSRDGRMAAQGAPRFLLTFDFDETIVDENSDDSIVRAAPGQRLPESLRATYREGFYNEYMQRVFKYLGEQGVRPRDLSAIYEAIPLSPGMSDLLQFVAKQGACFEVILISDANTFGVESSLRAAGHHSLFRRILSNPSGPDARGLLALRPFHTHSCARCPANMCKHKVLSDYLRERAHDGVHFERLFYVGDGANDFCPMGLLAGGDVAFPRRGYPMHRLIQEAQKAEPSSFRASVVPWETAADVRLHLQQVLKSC
# KCNK3 inh = human KCNK3 channel inhibition, primary screen. O14649. CHO-KCNK3 thallium flux, FluxOR fluorescence; hits give low values. B-score at 10 µM. actives 0.84% (n = 340,000). AID 602410;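 active = B-score under library mean minus 4 SD, starting fluorescence ratio at most library mean plus 5 SD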;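 note: more negative B-score means stronger inhibition of thallium flux through KCNK3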
# Target sequence (O14649 whole entry, looked up): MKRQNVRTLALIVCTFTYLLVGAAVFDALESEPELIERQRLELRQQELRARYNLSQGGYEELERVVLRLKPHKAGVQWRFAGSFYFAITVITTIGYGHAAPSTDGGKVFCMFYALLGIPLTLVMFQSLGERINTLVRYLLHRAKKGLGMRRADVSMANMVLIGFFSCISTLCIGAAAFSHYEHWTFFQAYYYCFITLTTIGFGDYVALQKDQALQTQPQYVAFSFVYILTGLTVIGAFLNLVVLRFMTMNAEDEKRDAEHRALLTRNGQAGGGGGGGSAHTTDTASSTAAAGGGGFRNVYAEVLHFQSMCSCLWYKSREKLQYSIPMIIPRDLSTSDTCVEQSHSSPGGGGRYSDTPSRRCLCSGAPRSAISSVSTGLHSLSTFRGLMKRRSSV
# hERG rescue = shields human hERG channel from block by proarrhythmic agents; CHO-hERG, FluxOR thallium flux, dofetilide IC70 present; activation (rescue from dofetilide block), less the hit threshold, % at 10 µM; actives 0.51% (n = 310,000);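 active = activation above the mean of controls blocked by dofetilide plus 5 SD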;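 note: thallium influx through hERG after potassium depolarization seen as dye fluorescence rise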
# KCNK9 inh = inhibitors of human KCNK9 two-pore domain potassium channel. B-score at 10 µM. HEK293 KCNK9, FluxOR thallium flux fluorescence; hits give low values. Q9NPC2. AID 488922. actives 1.2% (n = 310,000);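 active = ratio B-score over 3 SD below the library mean, with starting fluorescence within 5 SD of its mean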;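 note: negative B-score means less thallium flux so channel inhibition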
# KCNQ1 act = potentiators or activators of human KCNQ1 potassium channel. P51787. CHO-K1 KCNQ1, thallium flux FluxOR fluorescence; hits give high values. B-score at 10 µM. actives 0.35% (n = 310,000). AID 2648;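 active = fluorescence ratio B-score, a plate-corrected score, at least three library SD, with initial intensity B-score within 5 SD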
#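 assay system = CHO-K1 cells stably expressing KCNQ1 | medium = assay buffer, equal DMSO in all wells | timing = 37 °C overnight plating, 90-min dark dye load, 20-min compound pretreatment | measured by = kinetic FluxOR thallium fluorescence, 10-s 1-Hz baseline, 110-s post-stimulus read | measure = fluorescence change relative to baseline, converted to B score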
# KCNQ1 inh = human KCNQ1 channel inhibition; P51787; CHO-K1 KCNQ1, FluxOR thallium flux fluorescence; hits give high values; B-score at 10 µM; actives 1.3% (n = 310,000); AID 2642;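 active = compounds whose thallium flux B-score, printed positive for inhibition, exceeds three library SD while starting fluorescence stays within three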;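 note: channel opened by potassium depolarization with thallium stimulus after 20 min compound exposure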
# KCNK9 inh conf = human KCNK9 inhibitor confirmation. shares compounds with KCNK9 inh. HEK293 KCNK9 cells, FluxOR thallium flux fluorescence. actives 43% (n = 4,900). inhibition, % at 10 µM. AID 492992;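 active = thallium signal inhibited by more than 5 SD of the compound-free buffer control wells, on both duplicate plates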;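 note: 0% = assay buffer control wells without compound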
# Kir2-1 spec = tests whether KCNK9 modulators also affect mouse Kir2.1; shares compounds with KCNK9 inh; Kir2.1 cells, FluxOR thallium flux fluorescence; inhibition, % at 10 µM; actives 4% (n = 4,900); AID 492993;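 active = thallium signal drop more than 5 SD beyond the mean of the no-compound control wells, seen in both duplicate plates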;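 note: signal is fluorescence rise after thallium addition divided by baseline fluorescence; plate controls were assay buffer only for no effect and full block by chlorpromazine control for full effect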
# KCNK9 uninduced = second counter-screen for KCNK9 modulators: effect in non-induced cells; shares compounds with KCNK9 inh; non-induced KCNK9-HEK293, FluxOR thallium flux; inhibition, % at 10 µM; actives 40% (n = 4,900); AID 492997;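 active = thallium signal drop beyond 5 SD of the untreated control mean, on both duplicate plates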;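 note: plate controls were buffer only IC0 wells for no effect and SID17386958 at its maximal inhibitory level for full effect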
# Active calls of the source: *; i = inactive; · = no result given. Rows were chosen to be rich in hits. Some 4% of all compounds tested hit in one or more screens of this group.
SMILES,PHOSPHO1 inh,KCNK3 inh,hERG rescue,KCNK9 inh,KCNQ1 act,KCNQ1 inh,KCNK9 inh conf,Kir2-1 spec,KCNK9 uninduced
Cc1ccccc1OCCn1cc(C(=S)N2CCCC2)c2ccccc21,·,i,-6.7,-9.65*,i,i,i,i,30.0%*
Cc1cccc(-n2cc(-c3ccc([N+](=O)[O-])cc3)[nH]c2=S)c1,-1.8,i,-4.3,i,i,i,·,·,·
CCOc1ccc(OCC)c(Nc2cc(C)nc3ncnn23)c1,-2.0,i,-5.2,i,i,i,i,i,24.5%*
O=c1c2cnn(-c3ccc(F)cc3)c2ncn1Cc1cccnc1,16.0,i,-5.8,i,i,i,·,·,·
CCCCCCCCCCCC1=C(O)C(=O)C=C(O)C1=O,·,i,-5.9,i,i,i,·,·,·
CC(C)(C)NC(=O)NC(=O)COC(=O)c1c(F)cccc1Cl,27.5,i,-7.1,i,i,i,·,·,·
COC(=O)C(C)n1cnc2c(nnn2Cc2ccc(Cl)cc2)c1=O (configuration not stated),-4.6,i,-6.9,i,i,i,·,·,·
COc1ccc(/C=C/C(=O)NC(=S)NNC(=O)c2cccnc2)cc1,-4.0,i,-6.3,i,i,i,·,·,·
Nc1nnc(CCc2ccccc2)s1,18.2,i,-9.6,i,i,i,·,·,·
CCCC[n+]1c(-c2ccc(Cl)cc2Cl)csc1Nc1ccccc1,-6.8,i,-13.6,i,i,i,·,·,·
COc1ccc(C(C)NC(=S)NCc2ccc(F)cc2)cc1 (configuration not stated),16.2,i,-16.2,i,i,i,·,·,·
COc1ccc(/C=C/C(=O)Nc2ccccc2C(=O)N2CCCC2)cc1,-0.7,i,-14.7,i,i,i,·,·,·
O=C(N/N=C/c1ccccn1)c1cc(-c2ccc(Cl)cc2)nc2ccccc12,-2.6,i,-10.6,i,i,i,·,·,·
Cc1ccc(-n2ncc3c(NNC(=O)c4ccco4)ncnc32)cc1C,37.6,i,-13.4,i,i,i,·,·,·
CCN(CC(O)COc1ccc(OCC(O)CN(CC)C2CCCCC2)cc1)C1CCCCC1 (configuration not stated),·,i,-4.6,i,i,i,·,·,·
CCOc1ccc(N2C(=O)c3cccnc3C2Nc2ccc(OC)cc2)cc1 (configuration not stated),23.1,i,-8.3,i,i,i,·,·,·
Cc1ccc(NS(=O)(=O)c2cccc(C(=O)O)c2)cc1S(=O)(=O)N1CCOCC1,-1.1,i,-0.1,i,i,i,·,·,·
COc1ccc(CCC(=O)N2CCN(c3cccc(C)c3C)CC2)cc1,44.0,i,-12.9,i,i,i,i,i,i
COc1cc(N2CCCC2)c(OC)cc1/C=C(/C#N)c1ccc(F)cc1,-1.2,i,-14.6,-11.7*,i,7*,50.0%*,i,66.0%*
COc1ccc(OCC(O)CNCCOc2ccccc2OC)c(C(C)(C)C)c1 (configuration not stated),46.0,i,-14.7,i,i,i,·,·,·
COc1cc(Cl)c(C)cc1NC(=O)CSc1cc(Cl)ccc1Cl,0.3,i,-24.9,-9.78*,i,i,56.0%*,i,43.5%*
NC(=O)CSc1ncnc2c1nnn2Cc1ccc(F)cc1,-4.1,i,-11.1,i,i,i,·,·,·
CCOC(=O)Cc1c(C)nc2c(-c3ccc(Cl)cc3)c(C)nn2c1C,-7.5,i,-6.3,i,i,i,·,·,·
C=CCNC(=O)c1snnc1-c1ccccc1,17.1,i,-5.6,i,i,i,·,·,·
COc1ccc(/C=C2\N=C(C)OC2=O)cc1OC,47.9,i,-6.0,i,i,i,·,·,·
SMILES,PHOSPHO1 inh,KCNK3 inh,hERG rescue,KCNK9 inh,KCNQ1 act,KCNQ1 inh,KCNK9 inh conf,Kir2-1 spec,KCNK9 uninduced
CCn1nc(C(=O)OCC(=O)c2cc(C)n(Cc3cccs3)c2C)c2ccccc2c1=O,-1.2,i,-17.1,i,i,i,i,i,i
Oc1ccc(-c2nc3c4c(ncn3n2)-c2ccccc2CC42CCCC2)cc1,-1.5,i,-7.0,-9.02*,i,i,36.5%*,i,35.0%*
O=C(c1cnc(Cl)c(Cl)c1)N1CCC(Cc2ccccc2)CC1,31.7,i,-8.2,i,i,i,i,i,i
CCN(CC)C(=O)c1oc2ccc(S(=O)(=O)N3CC(C)CC(C)C3)cc2c1C (configuration not stated),6.4,i,-14.4,i,i,i,i,i,i
CC(C)CCN(CCC(C)C)CC(O)Cn1c2ccccc2c(=O)c2ccccc21 (configuration not stated),-3.6,i,-4.9,-8.11*,i,i,42.5%*,i,27.5%*
Fc1cccc(-c2cc3nc4c(c(NCc5ccco5)n3n2)CCCC4)c1,20.6,i,-14.1,-10.1*,i,i,37.0%*,i,31.5%*
Cc1occc1C(=O)Nc1cccc(C(F)(F)F)c1,8.0,i,-13.9,-9.32*,i,i,48.0%*,i,24.5%*
CCCCOP(=O)(OCCCC)C(O)c1ccc(Br)cc1 (configuration not stated),4.1,i,-13.1,i,i,i,·,·,·
COc1ccc2c(c1O)C(=O)c1ccccc1C2=O,23.7,·,-6.1,i,i,i,·,·,·
COCC(=O)Oc1c(S(=O)(=O)c2ccccc2)c(C)nn1C(C)(C)C,9.3,i,-9.4,i,i,i,·,·,·
CSc1nnc(C)c(/C=C/Nc2ccc(F)cc2F)n1,33.9,i,-6.1,i,i,i,·,·,·
O=C(c1ccccc1)c1ccc(OCCOCCN2CCN(Cc3ccccc3)CC2)cc1,19.2,i,-24.6,i,i,i,i,i,i
C=CCc1ccc(OCCOCCN(C)C)c(OC)c1,4.9,i,-3.0,i,i,i,·,·,·
O=c1c2cc(-c3ccccc3)sc2ncn1/N=C/c1ccco1,17.2,i,-4.2,i,i,i,i,i,i

# Source: PubChem
